# Screening results as filed in PubChem BioAssay.
# OXTR potentiate: potentiators of human oxytocin receptor; CHO-OTR cells, Fluo-8 calcium fluorescence, potentiator mode; 0% = oxytocin EC15, 100% = EC100; activation, % at 3 µM; 0.061% of 320,000 active;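 active means activation above that plate's cutoff, the mean activation of tested compounds plus 3 SD, cut at about 6.6% in these data, passing the limit was not always enough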;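 further: 100% uses oxytocin at 75 nM as the full agonist control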
#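 Assay system: CHO cell line stably expressing human OTR. Reagent: EC15 oxytocin agonist. Dosing: single dose, 3.0 µM nominal final compound concentration. Timing: compound 6 min at room temperature before oxytocin, 100 s read. Signal: kinetic Fluo-8 calcium fluorescence. Controls: oxytocin EC15 low and EC100 high.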
# V1aR counter: activates human V1a receptor in oxytocin agonist counter-screen | 0.25% of 320,000 active | P37288 | activation, % at 3 µM | CHO-V1R cells, Fluo-8 calcium fluorescence, agonist mode; 0% DMSO, 100% 3 nM vasopressin;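 active means activation above the mean activation of all tested compounds plus 3 SD, per screening run, cut at about 20% in these data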;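 further: signal is peak over basal fluorescence ratio across a 100 second FLIPR read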
# TAAR1 antagonist: human TAAR1 antagonism; inhibition, % at 3 µM; 1.5% of 360,000 active; CHO RD-HGA16 TAAR1, Fluo-8 calcium fluorescence, antagonist; Q96RJ0;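 active means inhibition above a per-plate cutoff, the mean inhibition of test compounds on that plate plus 3 SD, cut at about 49% in these data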;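 further: 0% = DMSO plus EC80 beta-PEA response and 100% = DMSO alone without agonist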
# Target sequence (Q96RJ0 whole entry, looked up): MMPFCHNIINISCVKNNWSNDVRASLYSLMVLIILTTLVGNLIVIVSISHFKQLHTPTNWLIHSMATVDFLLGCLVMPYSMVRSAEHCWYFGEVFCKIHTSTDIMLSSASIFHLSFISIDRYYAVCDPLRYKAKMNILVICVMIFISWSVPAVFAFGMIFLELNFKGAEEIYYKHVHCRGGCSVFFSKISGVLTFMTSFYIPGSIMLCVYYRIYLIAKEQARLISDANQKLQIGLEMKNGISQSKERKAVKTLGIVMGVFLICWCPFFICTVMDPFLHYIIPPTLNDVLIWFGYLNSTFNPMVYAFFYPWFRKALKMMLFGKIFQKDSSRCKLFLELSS
#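 test system = CHO RD-HGA16 cells bearing hTAAR1 | replication = singlicate | controls = DMSO-only wells and EC80 β-PEA-stimulated wells | reagent = EC80 β-phenethylamine stimulus | read-out basis = percent inhibition of PEA-evoked calcium signal, max/basal emission ratio | schedule = seeding 17-24 h prior, 75-min 37 °C, 30-min RT dye loading | signal = kinetic Fluo-8 calcium fluorescence measurement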
# OXTR ag: agonists of human oxytocin receptor; 0.32% of 320,000 active; P30559; CHO-OTR cells, Fluo-8 calcium fluorescence; normalized: DMSO 0%, oxytocin 100%; activation, % at 3 µM;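 active means activation above the mean of all tested compounds plus 3 SD, cutoff set per screening run, cut at about 20% in these data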;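 further: peak over basal fluorescence ratio from a 100 s FLIPR kinetic read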
# TAAR1 agonist: agonists of human TAAR1. AID 624467. CHO RD-HGA16 TAAR1, Fluo-8 calcium fluorescence; vehicle wells 0%, saturating PEA agonist 100%. 0.99% of 360,000 active. Q96RJ0. activation, % at 3 µM;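 active means activation above the mean activation of all test compounds in the run plus 3 SD, cut at about 38% in these data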
#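 Assay system: CHO-derived RD-HGA16 cells with stable Gα16 and human TAAR1; timing: 17-24 h seeding, 75 min 37 °C dye, 30 min RT; read-out: % activation from peak over basal fluorescence ratio, DMSO-to-PEA scaled; measured by: kinetic Fluo-8 calcium fluorescence; benchmarks: low control DMSO, high control PEA (EC100); doses: 3 µM single concentration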
# Starred values were filed as active, the others as inactive; . = no result shown. A selection: hits, their analogues and other compounds. The true share with any hit is near 2.3%.
SMILES,OXTR potentiate,V1aR counter,TAAR1 antagonist,OXTR ag,TAAR1 agonist
CN(C)C(=O)c1ccc(Nc2nc(-c3cccs3)nc3ccccc23)cc1,-9,1,51*,0,9
Cc1nnsc1NC(=O)OCc1ccccc1Cl,-27,7,5,17,41*
CNc1nc(NCC2CCCCC2)c2sccc2n1,.,.,26,.,49*
O=C(CCC(=O)Nc1ccccc1)NNC(=O)c1cccs1,3,0,6,0,39*
CC(C)(C)OC(=O)N1CCCC(C(=O)Nc2cccc(C(=O)NC3CC3)c2)C1 (stereo not drawn),.,.,-5,.,3
CN1Cc2sc(NC(=S)NC(=O)c3ccccc3)c(C#N)c2CC1(C)C,-10,34*,10,32*,13
CCc1ccc([C@H]2[C@@H]3C(=O)C[C@@H]4C(=O)N(Cc5ccccc5)C(=O)[C@@H]4[C@@H]3CN2S(=O)(=O)c2ccc(C)cc2)cc1,.,.,-5,.,3
O=C(/C=C/c1cccs1)NC(=S)NNC(=O)Cc1cccs1,-5,9,26,7,67*
COc1cc([N+](=O)[O-])cc(/C=C2/SC(=S)N(Cc3ccccc3)C2=O)c1O,-25,64*,47,82*,25
CCOC(=O)c1ccc(NC(=O)C2CCN(S(=O)(=O)c3ccccc3)CC2)cc1,-5,2,-7,2,2
Cc1ccc(CN2C(=O)N/C(=C\c3ccc(N4CCOCC4)cc3)C2=O)cc1,-8,0,-19,0,3
O=C(COC(=O)c1ccc2c(c1)C(=O)N(CCc1ccccc1)C2=O)Nc1ccc(OC(F)F)cc1,-9,3,15,0,13
CCC(CO)Nc1ccc(-c2n[nH]c(=O)c3ccccc23)cc1[N+](=O)[O-] (stereo not drawn),-14,6,12,4,2
COc1ccccc1C(=O)Oc1cc(N)n(S(=O)(=O)c2ccc(C)cc2)n1,-9,-1,-15,2,9
N#CCC(=O)Nc1ccc(C(=O)NNC(=O)c2ccccc2-n2cccc2)cc1,1,0,-10,1,1
Cn1cc([C@]2(O)C(=O)Nc3cccc(Cl)c32)c2ccccc21,.,.,-6,.,3
O=C(NCc1ccccc1C(F)(F)F)c1cccc2c1C(=O)c1ccc(N3CCOCC3)cc1S2(=O)=O,-3,6,56*,5,20
CCOC(=O)[C@]12CCCC=C1N(Cc1ccc(Cl)cc1Cl)C(=O)[C@H](CC(=O)NCCc1ccccc1OC)C2,.,.,19,.,40*
Cc1cc(=O)[nH]c(SCC(=O)/C=C2\N(C)c3ccccc3C2(C)C)n1,-16,7,30,23*,13
CC(C)[C@H](NC(=O)OCc1ccccc1)C(=O)OCC(=O)c1ccccc1,-6,0,-3,-2,1
CN(c1ccccc1)S(=O)(=O)c1ccc(NC(=O)c2nc(S(C)(=O)=O)ncc2Cl)cc1,-9,3,49*,2,18
CCCc1cc(=O)oc2c3c(cc(OCC(=O)NCc4ccccn4)c12)OC(C)(C)CC3,-5,-1,49*,0,2
CC(=O)N(C)c1ccc(NC(=O)Nc2ccc(C)c(C)c2)cc1,-12,2,58*,2,34
CCN(CC)S(=O)(=O)c1ccc(N2CCOCC2)c(NC(=O)c2cccc3c(=O)c(C)c(-c4ccccc4)oc23)c1,-15,1,54*,-2,9
NS(=O)(=O)c1ccc(Nc2nc(-c3cccc([N+](=O)[O-])c3)cs2)cc1,-7,-1,55*,-1,7
SMILES,OXTR potentiate,V1aR counter,TAAR1 antagonist,OXTR ag,TAAR1 agonist
CC(C)CNc1ncnc2c1ncn2[C@H]1CN(CCc2ccccc2)C[C@@H](CO)O1,.,.,-11,.,41*
O=C(COC(=O)c1ccc(O)cc1)Nc1cc(C(F)(F)F)ccc1Cl,-9,9,4,10,38*
COC(=O)C1=C(C)N(Cc2ccccc2)C(=S)NC1c1cccc(Br)c1 (stereo not drawn),.,.,43,.,-2
N#C/C(=C/c1ccc(N2CCOCC2)o1)c1ccc(Br)cc1,-14,1,57*,6,29
CC(=O)Nc1ccc(S(=O)(=O)N(C)c2ccc(OCC(=O)Nc3ccccc3C(C)=O)cc2)cc1,.,.,55*,.,13
COC(=O)c1ccc(NS(=O)(=O)c2ccc3c(c2)n(C)c(=O)n3C)cc1,-17,5,24,9,2
O=C(Nc1cccc(C(F)(F)F)c1)c1ccc(Cn2cc(Br)cn2)o1,-8,12,54*,14,57*
N#C/C(=C/c1ccc(N2CCOCC2)o1)c1nc2ccccc2[nH]1,-12,21*,28,40*,49*
O=C(/C=C\c1cn(-c2ccccc2)nc1-c1ccccc1)Nc1nccs1,-6,4,51*,4,2
NC(=O)c1ccsc1NC(=O)CSc1ccccc1F,-6,2,-1,3,5
COc1ccc(CNS(=O)(=O)c2ccccc2Br)c(OC)c1,.,.,-29,.,2
COc1ccc(CCNC/C=C/c2ccccc2)cc1,-13,2,-1,4,12
Cn1c(Cc2cccs2)nnc1SCC(=O)N1CCCc2ccccc21,-6,0,1,2,2
C=CCNc1nc(-c2sc(NC(=O)C(C)(C)C)nc2C)c(-n2cc(-c3ccccc3)nn2)s1,.,.,61*,.,7
CCc1nc(SCCO)c2oc3ccccc3c2n1,-9,1,-12,-1,3
Cn1c(N)c(C(=O)COC(=O)CC2CC3CCC2C3)c(=O)n(C)c1=O (stereo not drawn),-7,2,-5,5,40*
CC(=O)Nc1cc(-c2ccccc2)cn2c(-c3cccc(C(C)=O)c3)cnc12,.,.,49*,.,-1
COc1ccc(CN(C)C(=O)c2cc(-c3ccccc3)nc3ccc(C)cc23)c(OC)c1OC,-9,-1,63*,-1,4
Cc1ccccc1C(=O)N1CCN(c2ccc(NC(=S)NC(=O)c3ccco3)cc2)CC1,-14,10,62*,16,11
Cc1cccc(NC(=O)c2cccc(NC(=O)c3ccco3)c2)c1,.,.,22,.,8
CC1CCCN(C(=O)c2cccc(S(=O)(=O)NCc3ccccc3)c2)C1 (stereo not drawn),.,.,-17,.,5
CCCCn1c(N)c(N(CC(C)C)C(=O)c2ccc(OCc3c(C)noc3C)cc2)c(=O)[nH]c1=O,3,-1,5,0,0
COc1cccc(NC(=O)Nc2cccn(Cc3ccccc3)c2=O)c1,-9,4,1,5,3
O=C(N/N=C/c1cc(Cl)c(O)c(Cl)c1)c1cc2c(ccc3ccccc32)o1,-5,0,47,0,1
